RGS4 pot: potentiators or activators of RGS4. HEK293 M3R/inducible RGS4, carbachol calcium flux Fluo4; hits give low values. 0.92% of 310,000 active. B-score at 10 µM;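 active = B-score of the integrated calcium signal more than 4 SD below the library mean, with starting fluorescence not abnormally high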;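 also: negative B-score means reduced calcium response which marks RGS4 activation or potentiation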
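Test system: HEK293 cells with stable M3R and inducible RGS4; also added: carbachol at ECmax as muscarinic agonist stimulus; schedule: dye loading 30 min 37 °C, buffer rest 30 min RT; technique: kinetic calcium fluorescence imaging with Fluo4-AM dye, 2 µM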
MrgX1 allo act: allosterically activates human MrgX1 receptor signaling | MrgX1-HEK293, Fluo-4 calcium flux, FDSS; hits give high values | B-score at 10 µM | 0.63% of 310,000 active;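 active = plate-corrected calcium response at least 3 library SD above typical, normal starting fluorescence, not activating the receptor alone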;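 also: compound read alongside a low EC10 to EC30 dose of BAM8-22 agonist; peak minus trough fluorescence over baseline measured at the second addition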
Target sequence (Q96LB2 whole entry, looked up): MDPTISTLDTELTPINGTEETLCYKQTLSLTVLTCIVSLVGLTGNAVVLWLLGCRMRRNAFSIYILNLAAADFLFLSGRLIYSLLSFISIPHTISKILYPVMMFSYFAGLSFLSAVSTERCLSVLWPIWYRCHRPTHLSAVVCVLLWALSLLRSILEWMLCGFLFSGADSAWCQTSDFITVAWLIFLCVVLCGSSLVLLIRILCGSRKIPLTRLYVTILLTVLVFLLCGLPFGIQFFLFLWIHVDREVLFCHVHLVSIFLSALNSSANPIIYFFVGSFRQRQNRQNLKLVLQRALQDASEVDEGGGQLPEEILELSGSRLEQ
RGS4 block: inhibitors of human RGS4. P49798. HEK293 M3R/RGS4 inducible, Fluo-4 calcium flux; hits give high values; triggered by carbachol at its EC20. B-score at 10 µM. 0.45% of 310,000 active. AID 463165;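 active = B-score, a plate-corrected calcium signal, over three deviations above library mean, with baseline fluorescence within five deviations of library mean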;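 also: RGS4 expression induced by doxycycline in cells with stable M3 receptor; B-score is computed from the integrated fluorescence ratio over baseline after carbachol; higher B-score means a larger calcium signal and so more RGS4 inhibition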
Target sequence (P49798 whole entry, looked up): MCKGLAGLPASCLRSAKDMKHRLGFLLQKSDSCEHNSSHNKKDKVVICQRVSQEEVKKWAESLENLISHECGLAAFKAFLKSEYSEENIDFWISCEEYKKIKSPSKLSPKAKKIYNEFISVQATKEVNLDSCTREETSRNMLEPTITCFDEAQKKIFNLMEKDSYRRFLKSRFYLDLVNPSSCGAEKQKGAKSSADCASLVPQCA
MrgX1 agonist: activates human MrgX1 receptor signaling; MrgX1-HEK293 cells, Fluo-4 calcium fluorescence, agonist mode; hits give high values; B-score at 10 µM; 0.44% of 310,000 active; AID 588627;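 active = calcium response B-score plate-corrected fluorescence ratio at least 3 library SD, with starting fluorescence B-score inside 5 SD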
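Test system: HEK293 cells stably expressing human MrgX1 receptor; Input: fifteen thousand cells per well; Dosing: compound delivered in addition one of three; Schedule: overnight seeding, then 1 h dark dye loading; Technique: Fluo-4 NW calcium fluorescence; Measure: B-scored fluorescence response ratio; Controls: positive and negative controls per plate.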
MrgX1 antag: human MrgX1 receptor antagonism, primary screen; Q96LB2; MRGX1-HEK293 calcium flux, Fluo-4, BAM8-22 antagonism; hits give low values; B-score at 10 µM; 1.3% of 310,000 active;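 active = calcium-response B-score plate-corrected more than 3 library SD below zero, starting fluorescence within 5 deviations, no agonist response on first addition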;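 also: peak minus trough fluorescence over baseline after final BAM8-22 challenge near maximal dose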
MrgX1 antag conf: human MrgX1 receptor antagonism, re-confirmation screen. shares compounds with MrgX1 antag. MrgX1-HEK293, BAM8-22 calcium flux, Fluo-4; hits give low values. remaining BAM8-22 calcium response % of control (hits give low values), % at 10 µM. 19% of 2,300 active. AID 602420;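 active = remaining agonist calcium response no higher than 100% minus 3 SD of agonist-only control wells, with starting fluorescence near control levels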;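 also: agonist BAM8-22 given at a near maximal EC90 to ECmax level; peak minus minimum fluorescence divided by baseline after agonist addition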
HEK293 Ca flux: MrgX1 antagonist counter-screen hit in parental HEK293 cells | 2% of 4,000 active | AID 624111 | Fluo-4 calcium fluorescence, FDSS | shares compounds with MrgX1 antag | fluorescence ratio F(max-min)/F0 at 10 µM;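 active = duplicate-averaged calcium fluorescence ratio at least three times the standard deviation of buffer wells, a nonspecific response in parental cells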
HEK293 Ca counter: activity in parental HEK293 cells without MrgX1; fluorescence ratio F(max-min)/F0 at 10 µM; 0.4% of 4,000 active; parental HEK293 calcium flux, Fluo-4 fluorescence ratio; hits give high values; AID 624114; shares compounds with MrgX1 antag;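 active = calcium fluorescence ratio, averaged over duplicates, at least 3 SD of the buffer-well ratio, meaning a nonspecific response in receptor-free cells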;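 also: untransfected parental HEK293 lacking MrgX1 used as counterscreen for MrgX1 allosteric activators; fluorescence change taken during the second addition on a kinetic imager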
HEK293 Ca cntr2: MrgX1 activator counter-screen hit in parental HEK293 cells; shares compounds with MrgX1 antag; Fluo-4 calcium fluorescence (FDSS); hits give high values; fluorescence ratio F(max-min)/F0 at 10 µM; 8.7% of 4,000 active;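 active = calcium fluorescence ratio at least three times the spread of buffer wells, meaning a non-specific response in parental cells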
Active calls of the source: *; i = inactive; x = no result given. Rows were chosen to be rich in hits. Some 3.5% of all compounds tested hit in one or more screens of this group.

SMILES	RGS4 pot	MrgX1 allo act	RGS4 block	MrgX1 agonist	MrgX1 antag	MrgX1 antag conf	HEK293 Ca flux	HEK293 Ca counter	HEK293 Ca cntr2
CCc1c(C)nc(SCC(=O)c2ccc(C)c(C)c2)[nH]c1=O	i	i	i	i	-6.96*	i	i	i	i
COc1ccc(NC2c3ccccc3C(=O)N2Cc2ccco2)cc1OC (stereo not given)	i	i	i	i	-5.36*	i	i	i	i
O=C(c1cn(CC(=O)N2CCCCC2)c2ccccc12)C1CC1	i	i	i	i	-4.97*	i	i	i	i
Cc1cc(N(C)C)c(C#N)c(N2CCCCC2)n1	i	i	i	i	i	x	x	x	x
O=C(Nc1ccccc1F)c1ccc(C(=O)c2ccccc2)cc1	i	i	i	i	-5.63*	84.5%*	i	i	i
c1ccc(-c2csc3ncnc(N4CCc5ccccc5C4)c23)cc1	i	i	i	i	i	x	x	x	x
COC(c1ccccc1)c1nnc(CCC(=O)N2CCN(C3CCCC3)CC2)o1 (stereo not given)	i	i	i	i	-6.32*	i	i	i	i
CN(C)S(=O)(=O)c1ccc2c(c1)C(CC(=O)O)OC2=O (stereo not given)	i	i	i	i	-4.54*	i	i	i	i
CCN=c1scc(-c2ccc3c(c2)NC(=O)CO3)n1N=C1CCCC1	i	i	i	i	i	x	x	x	x
COc1cc(/C=C2\N=C(c3ccccc3)OC2=O)ccc1OC(C)=O	i	i	i	i	i	x	x	x	x
O=C(O)CCc1ccc(-c2cccs2)n1-c1ccc(C(=O)O)cc1	i	i	i	i	-4.71*	i	i	i	i
Cc1ccc(S(=O)(=O)N/N=C\c2cn(CC(N)=O)c3ccccc23)cc1	i	i	i	i	i	x	x	x	x
COC(=O)c1cccc(S(=O)(=O)N2CCCC2)c1	i	i	i	i	-5.86*	i	i	i	i
Nc1nnnn1/N=C/c1ccccc1OCc1ccc(Cl)cc1	i	i	i	i	i	x	x	x	x
COc1ccc2oc(C(=O)OCC(=O)NCc3ccco3)c(C)c2c1	i	i	i	i	-6.39*	i	i	i	i
CCc1cc(=O)oc2c3c(cc(OCC(=O)NCCCOC)c12)OC(C)(C)CC3	i	i	i	i	i	x	x	x	x
CSc1nc(N2CCN(c3ccccc3)CC2)cc(N2CCN(c3ccccc3)CC2)n1	i	i	i	i	-5.52*	i	i	i	i
CSC1=NCCN1C(=O)c1ccc(Br)o1	i	i	i	i	-5.37*	i	i	i	i
CC(c1ccccc1)C1CC(=O)N(Cc2ccco2)C1=O (stereo not given)	i	i	i	i	i	x	x	x	x
Cn1c(=O)cc(OCC(=O)NCc2cccs2)c2ccccc21	i	i	i	i	-7.13*	i	i	i	i
COc1ccc(NC(=S)N2CCCC(c3nc4ccc(C)cc4[nH]3)C2)c(OC)c1 (stereo not given)	i	i	i	i	i	x	x	x	x
O=C(CC1C(=O)NCCN1Cc1cccc(C(F)(F)F)c1)NC1CCOCC1 (stereo not given)	i	i	i	i	i	x	x	x	x
Cc1nc2ccc(N)cc2s1	i	i	i	i	-5.63*	i	i	i	i
CCc1ccc(S(=O)(=O)/N=C2\C=C(Nc3ccc(C(=O)O)cc3)C(=O)c3ccccc32)cc1	i	i	i	i	-7.72*	85.3%*	i	i	i
Cc1ccc(Sc2c([N+](=O)[O-])ncn2C)cc1	i	i	i	i	i	x	x	x	x
SMILES	RGS4 pot	MrgX1 allo act	RGS4 block	MrgX1 agonist	MrgX1 antag	MrgX1 antag conf	HEK293 Ca flux	HEK293 Ca counter	HEK293 Ca cntr2
CC1(C)Cc2c(sc3[nH]c(=S)[nH]c(=O)c23)CO1	i	i	i	i	i	x	x	x	x
COc1ccc(C2C3=C(CCCC3=O)Nc3ccc4ncccc4c32)cc1OC (stereo not given)	i	i	i	i	-4.67*	i	i	i	i
Cc1ccc(/C=C/C(=O)c2ccccc2O)cc1	i	i	i	i	i	x	x	x	x
Cc1nc(-c2nc(-c3c(C(=O)NNC(=O)c4ccc(Cl)cc4)noc3C)cs2)cs1	i	i	i	i	i	x	x	x	x
CCC(=O)Nc1ccc(NC(=S)NC(=O)Cc2ccccc2)cc1	i	i	i	i	i	x	x	x	x
CCCn1c(-c2cccs2)nc2ccccc21	i	i	i	i	i	x	x	x	x
CC1CCN(CCOc2ccc(C(=O)c3ccccc3)cc2)CC1	i	i	i	i	i	x	x	x	x
COc1ccc(-c2csc3ncnc(N4CCN(CCO)CC4)c23)cc1	i	i	i	i	i	x	x	x	x
Cn1c(SCC(=O)Nc2ccc3c(c2)OCCO3)nnc1-c1ccco1	i	i	i	i	-4.85*	i	i	i	i
CCN(C(=O)c1ccc(S(=O)(=O)N2CCC(C)CC2)cc1)C1CCS(=O)(=O)C1 (stereo not given)	i	i	i	i	-4.65*	i	i	i	i
CN(C)N=Nc1ccc(-c2cn(Cc3ccccc3)cn2)cc1	i	i	i	i	i	x	x	x	x
COc1ccc(OCC(=O)N2CCc3c([nH]c4ccccc34)C2c2ccccn2)cc1 (stereo not given)	i	i	i	i	-6.4*	i	i	i	i
Cc1ccc(Cn2nc(C)c(NC(=O)CCCn3nc(C)c([N+](=O)[O-])c3C)c2C)cc1	i	i	i	i	i	x	x	x	x
Cc1cccc(N2CCN(C(=O)Cc3cn(C)c4ccccc34)CC2)c1C	i	i	i	i	-4.67*	80.6%*	i	i	i
CCOc1ccccc1NC(=O)CCC(=O)Nc1ccc2nc(N3CCN(C)CC3)cc(C)c2c1	i	i	i	i	-5.14*	i	i	i	i
CCOc1ccccc1N1CCN(C(=O)CCCN2C(=O)c3cccc4cccc(c34)C2=O)CC1	i	i	i	i	-5.47*	i	i	i	i

From PubChem BioAssay
